IC50 data for 17 compounds are collected here from ChEMBL document CHEMBL4219251, “Synthesis and biological evaluation of 2,4-disubstituted phthalazinones as Aurora kinase inhibitors” (Bioorg Med Chem, 2018).

The subject of one assay is HeLa. In words: Antiproliferative activity against human HeLa cells after 72 hrs by MTT assay. The class given is functional, cell-based. In outline: (§1)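 Cells kept in RPMI-1640 with 10% FBS at 37 °C, 5% CO2. Seeded at 5×10^3 cells/well and grown 24 h, then exposed 72 h at 37 °C to five concentrations (0.01, 0.1, 1, 10, 100 μM) in medium. MTT added for 4 h, formazan dissolved in DMSO, absorbance read at 490 nm. IC50 taken from a log plot of percent of control vs concentration; means ± SD of triplicate experiments.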
In general terms: Tetrazolium assays rely on reduction of a dye to a coloured formazan, in cell work by metabolically active cells.

The subject of the next assay is A549. Nature of the assay: Antiproliferative activity against human A549 cells after 72 hrs by MTT assay. The class given is functional, cell-based. The procedure, abridged:
as §1

Another assay relates to HepG2. Nature of the assay: Antiproliferative activity against human HepG2 cells after 72 hrs by MTT assay. The class given is functional, cell-based. In outline:
as §1

For another assay, the system named is LoVo. Nature of the assay: Antiproliferative activity against human LoVo cells after 72 hrs by MTT assay. The class given is functional, cell-based. In outline:
as §1

In a further assay the test system is HCT-116. Nature of the assay: Antiproliferative activity against human HCT116 cells after 72 hrs by MTT assay. The class given is functional, cell-based. The procedure, abridged: as §1
Another assay deals with T1, Aurora kinase A (Homo sapiens, UniProt O14965).
T1 sequence (O14965 whole entry): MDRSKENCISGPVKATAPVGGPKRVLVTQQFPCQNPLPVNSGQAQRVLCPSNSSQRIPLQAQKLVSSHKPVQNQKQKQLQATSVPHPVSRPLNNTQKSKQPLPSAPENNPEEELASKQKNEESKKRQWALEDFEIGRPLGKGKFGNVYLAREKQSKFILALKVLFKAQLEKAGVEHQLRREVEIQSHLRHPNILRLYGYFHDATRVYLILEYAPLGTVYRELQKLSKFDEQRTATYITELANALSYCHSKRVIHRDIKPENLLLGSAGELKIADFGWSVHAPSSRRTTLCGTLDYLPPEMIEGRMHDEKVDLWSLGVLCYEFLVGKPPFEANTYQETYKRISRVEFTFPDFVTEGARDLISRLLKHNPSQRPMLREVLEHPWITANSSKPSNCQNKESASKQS
In words: Inhibition of Aurora A (unknown origin) using kemptide as substrate after 30 mins by kinase-Glo luminescence method. In outline: (§2)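 Luminescent kinase assay. Reaction buffer: 40 mM Tris pH 7.4, 10 mM MgCl2, 1 mM DTT, 0.1 mg/ml BSA, 10 μM ATP, 0.2 μg/ml kinase, 100 μM Kemptide. Compounds tested at 0.1, 1, 10, 100 and 1000 nM (diluted in PBS). Reactions ran 30 min at 37 °C, signal read by Kinase-Glo luminescence, IC50 fitted from the curves.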

In a further assay the target is Aurora kinase B (Homo sapiens, UniProt Q96GD4). Nature of the assay: Inhibition of Aurora B (unknown origin) using kemptide as substrate after 30 mins by kinase-Glo luminescence method. In outline:
as §2

Aurora kinase B, sequence (Q96GD4 whole entry): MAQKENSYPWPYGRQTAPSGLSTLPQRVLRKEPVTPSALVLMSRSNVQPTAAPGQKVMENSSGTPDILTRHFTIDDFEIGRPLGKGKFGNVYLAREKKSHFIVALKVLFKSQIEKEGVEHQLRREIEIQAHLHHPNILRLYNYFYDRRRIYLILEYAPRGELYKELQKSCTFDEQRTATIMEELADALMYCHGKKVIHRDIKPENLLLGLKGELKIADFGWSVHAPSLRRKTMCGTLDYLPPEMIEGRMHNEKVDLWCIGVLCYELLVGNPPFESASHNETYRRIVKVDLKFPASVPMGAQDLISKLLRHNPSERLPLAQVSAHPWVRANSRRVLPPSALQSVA

Regarding `Cn1cc(-c2nn(Cc3ccc(C(=O)N4CCCCC4)cc3)c(=O)c3ccccc23)cn1`, the IC50 (as a rule, the concentration that inhibits the measured activity by half) in the assay on HeLa (Homo sapiens, HeLa, 72 h) worked out at 65.5 µM; with A549 (Homo sapiens, A549, 72 h), 67.4 µM; with HepG2 (Homo sapiens, HepG2, 72 h), 73.1 µM; in the assay with LoVo (Homo sapiens, LoVo, 72 h), 77.1 µM; in the assay on HCT-116 (Homo sapiens, HCT-116, 72 h), 73.9 µM.
The matching figures for `Cc1noc(C)c1-c1nn(Cc2ccc(C(=O)NC3CCN(C)CC3)cc2)c(=O)c2ccccc12`: above 100 µM, above 100 µM, above 100 µM, above 100 µM and 84.9 µM.
As to `CN1CCC(NC(=O)c2ccc(Cn3nc(-c4cnn(C)c4)c4ccccc4c3=O)cc2)CC1`, the IC50 in the assay with HeLa (Homo sapiens, HeLa, 72 h) is 28.5 µM; in the assay on A549 (Homo sapiens, A549, 72 h), 54.3 µM; in the assay with HepG2 (Homo sapiens, HepG2, 72 h), 47.3 µM; with LoVo (Homo sapiens, LoVo, 72 h), 83.3 µM; with HCT-116 (Homo sapiens, HCT-116, 72 h) it was 69.5 µM; against Aurora kinase A it was 0.183 µM. Besides, half-maximal inhibition on Aurora kinase B (IC50) was put at 0.105 µM.
Consider `Cc1noc(C)c1-c1nn(Cc2ccc(C(=O)N3CCCCC3)cc2)c(=O)c2ccccc12`, for which the IC50 in the assay with HeLa (Homo sapiens, HeLa, 72 h) was above 100 µM; in the assay on A549 (Homo sapiens, A549, 72 h) it was 86.2 µM; in the assay with HepG2 (Homo sapiens, HepG2, 72 h), 97.3 µM; with LoVo (Homo sapiens, LoVo, 72 h), above 100 µM; with HCT-116 (Homo sapiens, HCT-116, 72 h), above 100 µM.
For `Cn1cc(-c2nn(Cc3ccc(C(=O)NC4CC4)cc3)c(=O)c3ccccc23)cn1`, the IC50 in the assay on HeLa (Homo sapiens, HeLa, 72 h) was 40 µM; in the assay on A549 (Homo sapiens, A549, 72 h), 51.2 µM; with HepG2 (Homo sapiens, HepG2, 72 h) it was above 100 µM; with LoVo (Homo sapiens, LoVo, 72 h) it was 48.2 µM; in the assay on HCT-116 (Homo sapiens, HCT-116, 72 h), 20.1 µM.
Regarding `Cc1noc(C)c1-c1nn(Cc2ccc(C(=O)NC3CC(C)(C)N([O])C(C)(C)C3)cc2)c(=O)c2ccccc12`, the IC50 is 83.5 µM in the assay with HeLa (hela); 84.3 µM with A549 (a549); 85.1 µM in the assay on HepG2 (hepg2); 41.2 µM in the assay with LoVo (lovo); 36.8 µM in the assay with HCT-116 (hct-116).
In the case of `Cc1noc(C)c1-c1nn(Cc2ccc(C(=O)NC3CC3)cc2)c(=O)c2ccccc12`, the IC50 in the assay on HeLa (Homo sapiens, HeLa, 72 h) was above 100 µM; in the assay with A549 (Homo sapiens, A549, 72 h), above 100 µM; with HepG2 (Homo sapiens, HepG2, 72 h), above 100 µM; with LoVo (Homo sapiens, LoVo, 72 h) it was above 100 µM; in the assay with HCT-116 (Homo sapiens, HCT-116, 72 h), above 100 µM.
In the case of `Cn1cc(-c2nn(Cc3ccc(C(=O)NC4CCCC4)cc3)c(=O)c3ccccc23)cn1`, the 50% inhibitory concentration (IC50) in the assay on HeLa (Homo sapiens, HeLa, 72 h) was found to be 16.7 µM; in the assay on A549 (Homo sapiens, A549, 72 h) it was 32.3 µM; in the assay on HepG2 (Homo sapiens, HepG2, 72 h) it was 84.3 µM; with LoVo (Homo sapiens, LoVo, 72 h) it was 23.7 µM; in the assay on HCT-116 (Homo sapiens, HCT-116, 72 h) it was 14.3 µM; at Aurora kinase A it was 0.583 µM. The compound also yielded an IC50 at Aurora kinase B of 0.265 µM.
Regarding `Cc1noc(C)c1-c1nn(Cc2ccc(C(=O)N3CCOCC3)cc2)c(=O)c2ccccc12`, the IC50 was above 100 µM in the assay with HeLa (Homo sapiens, HeLa, 72 h); above 100 µM in the assay on A549 (Homo sapiens, A549, 72 h); above 100 µM with HepG2 (Homo sapiens, HepG2, 72 h); 84.4 µM in the assay with LoVo (Homo sapiens, LoVo, 72 h); above 100 µM in the assay with HCT-116 (Homo sapiens, HCT-116, 72 h).
On to `Cn1cc(Nc2nn(Cc3ccc(C(=O)NC4CCCCC4)cc3)c(=O)c3ccccc23)cn1`, for which the IC50 turned out to be 3.2 µM with HeLa (Homo sapiens, HeLa, 72 h); 6.8 µM in the assay with A549 (Homo sapiens, A549, 72 h); 8.3 µM in the assay with HepG2 (Homo sapiens, HepG2, 72 h); 5.3 µM with LoVo (Homo sapiens, LoVo, 72 h); 5.4 µM in the assay with HCT-116 (Homo sapiens, HCT-116, 72 h); 0.145 µM against Aurora kinase A. At Aurora kinase B, this compound displayed an IC50 of 0.132 µM.
As to `Cc1noc(C)c1-c1nn(Cc2ccc(C(=O)NC3CCCCC3)cc2)c(=O)c2ccccc12`, the IC50 was above 100 µM in the assay with HeLa (Homo sapiens, HeLa, 72 h); above 100 µM in the assay with A549 (Homo sapiens, A549, 72 h); above 100 µM with HepG2 (Homo sapiens, HepG2, 72 h); 82.2 µM in the assay on LoVo (Homo sapiens, LoVo, 72 h); above 100 µM in the assay with HCT-116 (Homo sapiens, HCT-116, 72 h).
Consider `O=C(Nc1ccccc1Cl)c1ccc(Nc2nn(Cc3ccc(C(=O)NC4CCCCC4)cc3)c(=O)c3ccccc23)cc1`, for which the 50% inhibitory concentration (IC50) with HeLa (Homo sapiens, HeLa, 72 h) was 87.3 µM; in the assay on A549 (Homo sapiens, A549, 72 h), above 100 µM; with HepG2 (Homo sapiens, HepG2, 72 h) it was 82.4 µM; in the assay on LoVo (Homo sapiens, LoVo, 72 h), 79.5 µM; in the assay on HCT-116 (Homo sapiens, HCT-116, 72 h), above 100 µM.
Consider `O=C(NC1CCCCC1)c1ccc(Cn2nc(Nc3ccc(C(=O)N4CCOCC4)cc3)c3ccccc3c2=O)cc1`, for which the IC50 in the assay with HeLa (Homo sapiens, HeLa, 72 h) was 23.2 µM; with A549 (Homo sapiens, A549, 72 h), 64.3 µM; in the assay on HepG2 (Homo sapiens, HepG2, 72 h) it was 40.4 µM; in the assay on LoVo (Homo sapiens, LoVo, 72 h), 54.5 µM; in the assay with HCT-116 (Homo sapiens, HCT-116, 72 h) it was 48.2 µM.
As for `Cc1noc(C)c1-c1nn(Cc2ccc(C(=O)NC3CCCC3)cc2)c(=O)c2ccccc12`, the IC50 in the assay on HeLa (Homo sapiens, HeLa, 72 h) was above 100 µM; with A549 (Homo sapiens, A549, 72 h), above 100 µM; in the assay on HepG2 (Homo sapiens, HepG2, 72 h), above 100 µM; in the assay on LoVo (Homo sapiens, LoVo, 72 h), above 100 µM; with HCT-116 (Homo sapiens, HCT-116, 72 h) it was above 100 µM.
In the case of `Cn1cc(-c2nn(Cc3ccc(C(=O)NC4CC(C)(C)N([O])C(C)(C)C4)cc3)c(=O)c3ccccc23)cn1`, the IC50 amounted to 27.7 µM in the assay with HeLa (Homo sapiens, HeLa, 72 h); 37.3 µM in the assay with A549 (Homo sapiens, A549, 72 h); 27.4 µM in the assay with HepG2 (Homo sapiens, HepG2, 72 h); 50.1 µM with LoVo (Homo sapiens, LoVo, 72 h); 50.5 µM with HCT-116 (Homo sapiens, HCT-116, 72 h); 0.168 µM on Aurora kinase A. Also, the IC50 against Aurora kinase B worked out at 0.134 µM.
For the compound `Cn1cc(-c2nn(Cc3ccc(C(=O)N4CCOCC4)cc3)c(=O)c3ccccc23)cn1`, the IC50 in the assay with HeLa (Homo sapiens, HeLa, 72 h) is above 100 µM; with A549 (Homo sapiens, A549, 72 h), 73.3 µM; in the assay with HepG2 (Homo sapiens, HepG2, 72 h) it was above 100 µM; in the assay on LoVo (Homo sapiens, LoVo, 72 h), 52.3 µM; with HCT-116 (Homo sapiens, HCT-116, 72 h), above 100 µM.
Turning to `Cc1cc(Nc2nn(Cc3ccccc3)c(=O)c3ccccc23)n[nH]1`, the IC50 came to 6.3 µM in the assay on HeLa (Homo sapiens, HeLa, 72 h); 42.6 µM in the assay on A549 (Homo sapiens, A549, 72 h); 11.3 µM with HepG2 (Homo sapiens, HepG2, 72 h); 22.2 µM in the assay on LoVo (Homo sapiens, LoVo, 72 h); 22.7 µM in the assay with HCT-116 (Homo sapiens, HCT-116, 72 h).
